# Measurements collected from several papers.
# CHEK2: Serine/threonine-protein kinase Chk2 (CHEK2, Homo sapiens, UniProt O96017)
# SLC6A2: Sodium-dependent noradrenaline transporter (SLC6A2, Homo sapiens, UniProt P23975)
# MPO: Myeloperoxidase (MPO, Homo sapiens, UniProt P05164)
Compound,target,test,system,conditions,quantity,result
COc1ccc2oc(-c3ccc4nc(N)oc4c3)c/c(=N\c3ccccc3NC(=O)CCN)c2c1,CHEK2,binding,,1 µM,remaining binding,76%
CNc1nc(C#Cc2ccc(Cl)s2)nc2c1ncn2[C@H]1[C@H](O)[C@H](O)[C@]2(CC#N)C[C@H]12,SLC6A2,"transporter uptake, inhibitor, radiometric",HEK293,10 µM,inhibition,16%
Cc1cc(O)c(-c2ccc([C@@H](C)CN(C)C)cc2)c2c1[nH]c(=O)c1sccc12,"Peripheral plasma membrane protein CASK (CASK, Homo sapiens, UniProt O14936)","cell-free assay, inhibitor",,"0.1 µM, lysate",inhibition,3.12%
CC(C)OCCn1c(=S)[nH]c(=O)c2[nH]ccc21,MPO,"enzyme activity, inhibitor",,0.156 µM,remaining activity,93.7%
C1=C/COCc2cc(ccc2OCCN2CCCC2)Nc2nccc(n2)-c2cccc(c2)COC/1,"Fibroblast growth factor receptor 1 (FGFR1, Homo sapiens, UniProt P11362)",binding,,0.1 µM,remaining binding,88%
CNc1nc(I)nc2c1ncn2[C@H]1[C@H](O)[C@H](O)[C@]2(CC#N)C[C@H]12,SLC6A2,"ligand displacement, radioligand",,10 µM,inhibition,-6%
CCCCC(=O)Nc1ccc(-c2ccc3ncn(CCC)c(=O)c3c2)cn1,CHEK2,"binding, competition with immobilised ligand",,0.5 µM,remaining binding,96%
O[C@@H]1[C@H](O)[C@@H]2C[C@@H]2[C@H]1n1cnc2c(NCCC3CC3)ncnc21,SLC6A2,"transporter uptake, inhibitor, radiometric",HEK293,10 µM,inhibition,0%
NC/C(=C\F)COc1cccc(Cn2c(=S)[nH]c(=O)c3[nH]cnc32)c1,MPO,"enzyme activity, inhibitor, fluorescence",,3 µM,inhibition,99.7%
